Test results taken from ChEMBL document CHEMBL1140723, “Positive and negative modulation of group I metabotropic glutamate receptors” (J Med Chem, 2008).
Active and inactive are the calls of the source. The rule behind the calls is not given here.

Legend:
[1] = biological target: Metabotropic glutamate receptor 5 (Rattus norvegicus) (UniProt P31424); assay: Displacement of [3H]MPEP from rat mGluR5 upto 10 uM
Method in brief: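 Membranes were washed four times in 50 mM Tris-HCl pH 8.0 and resuspended in 50 mM Tris-HCl pH 7.5. 125–250 µg protein was incubated with 5 nM [3H]MPEP and test agent (up to 10 µM), up to 5% DMSO, 60 min at RT. Nonspecific binding: 10 µM MPEP. Filtered on glass fibre filters, rinsed with ice-cold buffer, then scintillation counted.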

[2] = biological target: T1, Metabotropic glutamate receptor 1 (Rattus norvegicus, UniProt P23385); assay: Antagonist activity at rat mGluR1 expressed in cerebellar granule cells assessed as accumulation of [3H]inositol phosphate; type: functional, cell-based
T1 sequence (P23385 whole entry): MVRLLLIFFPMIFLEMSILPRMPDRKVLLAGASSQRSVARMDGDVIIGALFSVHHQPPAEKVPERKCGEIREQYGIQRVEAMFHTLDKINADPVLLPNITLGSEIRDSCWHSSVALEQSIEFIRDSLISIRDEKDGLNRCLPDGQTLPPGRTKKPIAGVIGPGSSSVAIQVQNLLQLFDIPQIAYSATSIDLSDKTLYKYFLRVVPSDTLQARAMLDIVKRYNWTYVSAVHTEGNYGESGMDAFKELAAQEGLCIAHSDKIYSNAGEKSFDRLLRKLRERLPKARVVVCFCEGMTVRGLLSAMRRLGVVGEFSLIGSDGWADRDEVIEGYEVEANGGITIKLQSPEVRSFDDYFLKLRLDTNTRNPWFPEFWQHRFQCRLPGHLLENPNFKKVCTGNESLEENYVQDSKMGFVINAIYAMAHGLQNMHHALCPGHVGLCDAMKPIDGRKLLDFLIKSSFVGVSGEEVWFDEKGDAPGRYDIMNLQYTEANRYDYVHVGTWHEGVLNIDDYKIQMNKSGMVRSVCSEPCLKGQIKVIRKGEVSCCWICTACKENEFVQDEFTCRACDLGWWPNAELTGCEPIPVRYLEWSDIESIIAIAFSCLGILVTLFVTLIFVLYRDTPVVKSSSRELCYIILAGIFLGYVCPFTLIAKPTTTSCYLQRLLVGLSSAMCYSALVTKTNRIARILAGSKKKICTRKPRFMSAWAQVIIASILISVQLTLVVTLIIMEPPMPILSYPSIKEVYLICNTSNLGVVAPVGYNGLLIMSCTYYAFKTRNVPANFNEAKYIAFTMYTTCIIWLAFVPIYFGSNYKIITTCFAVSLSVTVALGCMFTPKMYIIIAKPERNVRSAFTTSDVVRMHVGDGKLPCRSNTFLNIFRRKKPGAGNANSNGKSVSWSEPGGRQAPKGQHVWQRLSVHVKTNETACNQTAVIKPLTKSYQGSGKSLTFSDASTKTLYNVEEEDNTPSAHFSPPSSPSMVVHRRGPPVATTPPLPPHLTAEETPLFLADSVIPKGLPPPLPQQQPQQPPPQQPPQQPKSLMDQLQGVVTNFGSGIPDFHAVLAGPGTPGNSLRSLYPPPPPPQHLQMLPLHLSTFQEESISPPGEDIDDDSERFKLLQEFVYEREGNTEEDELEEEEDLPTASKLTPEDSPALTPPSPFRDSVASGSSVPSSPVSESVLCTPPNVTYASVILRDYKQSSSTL

[3] = biological target: Metabotropic glutamate receptor 5 (Rattus norvegicus) (UniProt P31424); assay: Reversal of antagonist activity at Sprague-Dawley rat astrocyte mGluR5 in presence of L-quisqualate mGluR5 agonist at 10 uM by FLIPR assay; type: functional
[4] = biological target: T2, Metabotropic glutamate receptor 5 (Rattus norvegicus, UniProt P31424); assay: Displacement of [3H]MPEP from rat mGluR5
T2 sequence (P31424 whole entry): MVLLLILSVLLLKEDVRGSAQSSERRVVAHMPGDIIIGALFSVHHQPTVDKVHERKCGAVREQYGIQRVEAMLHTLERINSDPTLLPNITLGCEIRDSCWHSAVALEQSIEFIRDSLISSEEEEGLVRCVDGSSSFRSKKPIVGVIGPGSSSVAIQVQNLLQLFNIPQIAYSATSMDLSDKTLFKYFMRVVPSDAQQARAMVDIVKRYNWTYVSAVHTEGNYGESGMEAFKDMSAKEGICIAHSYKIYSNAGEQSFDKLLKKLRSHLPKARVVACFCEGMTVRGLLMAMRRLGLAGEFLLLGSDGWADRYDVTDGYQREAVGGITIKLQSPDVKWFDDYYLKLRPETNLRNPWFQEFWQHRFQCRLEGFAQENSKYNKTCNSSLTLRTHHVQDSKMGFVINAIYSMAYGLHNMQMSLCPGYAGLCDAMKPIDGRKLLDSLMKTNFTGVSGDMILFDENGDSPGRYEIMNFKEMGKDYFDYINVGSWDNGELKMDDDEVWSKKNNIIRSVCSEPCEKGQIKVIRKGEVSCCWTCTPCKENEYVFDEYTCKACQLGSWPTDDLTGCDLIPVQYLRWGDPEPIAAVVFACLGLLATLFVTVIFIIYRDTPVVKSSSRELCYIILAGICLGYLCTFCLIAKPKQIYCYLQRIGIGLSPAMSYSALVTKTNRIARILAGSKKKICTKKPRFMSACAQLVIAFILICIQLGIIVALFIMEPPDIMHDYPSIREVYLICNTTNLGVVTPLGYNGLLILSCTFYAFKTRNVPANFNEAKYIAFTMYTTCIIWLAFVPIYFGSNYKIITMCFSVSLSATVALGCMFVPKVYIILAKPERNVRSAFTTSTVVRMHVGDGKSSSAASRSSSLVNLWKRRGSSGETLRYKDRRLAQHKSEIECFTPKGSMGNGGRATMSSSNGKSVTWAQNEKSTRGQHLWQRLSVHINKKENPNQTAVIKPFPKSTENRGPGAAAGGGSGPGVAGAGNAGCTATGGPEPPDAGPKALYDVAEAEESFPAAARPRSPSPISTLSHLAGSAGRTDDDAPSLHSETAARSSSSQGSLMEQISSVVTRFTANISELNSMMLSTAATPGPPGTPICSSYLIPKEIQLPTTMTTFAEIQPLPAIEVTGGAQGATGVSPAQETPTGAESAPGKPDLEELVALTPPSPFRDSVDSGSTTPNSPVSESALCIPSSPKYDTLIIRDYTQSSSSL

[5] = biological target: Metabotropic glutamate receptor 5 (Rattus norvegicus) (UniProt P31424); assay: Positive modulation of rat mGluR5 assessed as fold left shift of L-quisqualate EC50 by calcium FLIPR assay
[6] = biological target: T3, Metabotropic glutamate receptor 5 (Homo sapiens, UniProt P41594); assay: Reversal of antagonist activity at human mGluR5 expressed in CHO cells in presence of L-glutamate mGluR5 agonist at 10 uM by FLIPR assay; type: functional, cell-based
[7] = biological target: T2, Metabotropic glutamate receptor 5; assay: Antagonist activity at mGluR5 in Sprague-Dawley rat astrocyte assessed as L-quisqualate induced potentiation of intracellular calcium level by FLIPR assay; type: functional, cell-based
[8] = biological target: T3, Metabotropic glutamate receptor 5; assay: Positive modulation of human mGluR5 assessed as fold left shift of L-glutamate EC50 by calcium FLIPR assay
[9] = biological target: T1, Metabotropic glutamate receptor 1; assay: (§1) Antagonist activity at rat mGluR1 by FLIPR assay; type: functional
[10] = biological target: T3, Metabotropic glutamate receptor 5; assay: Antagonist activity at human mGluR5 expressed in CHO cells assessed as L-glutamate induced potentiation of intracellular calcium level by FLIPR assay; type: functional, cell-based
Method in brief: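 Human mGluR5 FLIPR calcium assay. Cells were loaded with Ca-sensitive dye for 2 h at RT in HEPES-buffered saline, pH 7.3. The dye kit contained glutamic-pyruvate transferase, Na-pyruvate and pyridoxal phosphate to avoid glutamate build-up. Compounds were preincubated 5 min before L-glutamate, and the intracellular calcium rise was read as RFU.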
Target sequence in this assay (P41594 whole entry): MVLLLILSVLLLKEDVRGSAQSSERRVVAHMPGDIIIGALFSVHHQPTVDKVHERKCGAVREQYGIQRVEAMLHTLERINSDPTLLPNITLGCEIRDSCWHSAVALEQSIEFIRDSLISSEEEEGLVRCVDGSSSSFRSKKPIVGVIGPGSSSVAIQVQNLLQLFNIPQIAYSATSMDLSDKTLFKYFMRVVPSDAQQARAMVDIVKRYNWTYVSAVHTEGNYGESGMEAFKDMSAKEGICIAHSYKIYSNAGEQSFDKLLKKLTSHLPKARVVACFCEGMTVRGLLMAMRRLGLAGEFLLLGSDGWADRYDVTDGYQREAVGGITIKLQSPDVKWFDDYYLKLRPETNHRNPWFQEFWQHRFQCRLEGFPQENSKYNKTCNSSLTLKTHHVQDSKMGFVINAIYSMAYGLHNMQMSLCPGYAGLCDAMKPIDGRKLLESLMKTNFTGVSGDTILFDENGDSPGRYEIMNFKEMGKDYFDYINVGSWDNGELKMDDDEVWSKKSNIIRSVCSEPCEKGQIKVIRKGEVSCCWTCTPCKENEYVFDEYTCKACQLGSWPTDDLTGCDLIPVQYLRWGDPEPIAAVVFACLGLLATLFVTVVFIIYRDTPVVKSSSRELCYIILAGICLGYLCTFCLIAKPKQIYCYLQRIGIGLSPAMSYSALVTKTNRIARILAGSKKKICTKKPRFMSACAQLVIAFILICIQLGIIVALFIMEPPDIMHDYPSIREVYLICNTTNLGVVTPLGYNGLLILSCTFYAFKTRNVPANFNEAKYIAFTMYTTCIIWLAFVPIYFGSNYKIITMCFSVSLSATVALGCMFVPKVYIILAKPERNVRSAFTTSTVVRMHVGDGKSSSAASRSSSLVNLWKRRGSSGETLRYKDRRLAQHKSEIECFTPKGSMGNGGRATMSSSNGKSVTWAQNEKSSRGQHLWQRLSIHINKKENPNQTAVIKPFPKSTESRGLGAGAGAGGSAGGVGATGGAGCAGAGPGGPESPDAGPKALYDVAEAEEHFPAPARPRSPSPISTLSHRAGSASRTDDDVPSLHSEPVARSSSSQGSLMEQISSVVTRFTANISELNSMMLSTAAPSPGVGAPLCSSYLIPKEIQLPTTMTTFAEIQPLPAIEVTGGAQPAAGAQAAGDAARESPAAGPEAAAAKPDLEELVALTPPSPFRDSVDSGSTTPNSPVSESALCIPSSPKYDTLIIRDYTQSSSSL

[11] = biological target: Metabotropic glutamate receptor 1 (Rattus norvegicus) (UniProt P23385); assay: as §1; type: functional

Chain of Metabotropic glutamate receptor 5 (Rattus norvegicus) (P31424 21-1203 limits assumed): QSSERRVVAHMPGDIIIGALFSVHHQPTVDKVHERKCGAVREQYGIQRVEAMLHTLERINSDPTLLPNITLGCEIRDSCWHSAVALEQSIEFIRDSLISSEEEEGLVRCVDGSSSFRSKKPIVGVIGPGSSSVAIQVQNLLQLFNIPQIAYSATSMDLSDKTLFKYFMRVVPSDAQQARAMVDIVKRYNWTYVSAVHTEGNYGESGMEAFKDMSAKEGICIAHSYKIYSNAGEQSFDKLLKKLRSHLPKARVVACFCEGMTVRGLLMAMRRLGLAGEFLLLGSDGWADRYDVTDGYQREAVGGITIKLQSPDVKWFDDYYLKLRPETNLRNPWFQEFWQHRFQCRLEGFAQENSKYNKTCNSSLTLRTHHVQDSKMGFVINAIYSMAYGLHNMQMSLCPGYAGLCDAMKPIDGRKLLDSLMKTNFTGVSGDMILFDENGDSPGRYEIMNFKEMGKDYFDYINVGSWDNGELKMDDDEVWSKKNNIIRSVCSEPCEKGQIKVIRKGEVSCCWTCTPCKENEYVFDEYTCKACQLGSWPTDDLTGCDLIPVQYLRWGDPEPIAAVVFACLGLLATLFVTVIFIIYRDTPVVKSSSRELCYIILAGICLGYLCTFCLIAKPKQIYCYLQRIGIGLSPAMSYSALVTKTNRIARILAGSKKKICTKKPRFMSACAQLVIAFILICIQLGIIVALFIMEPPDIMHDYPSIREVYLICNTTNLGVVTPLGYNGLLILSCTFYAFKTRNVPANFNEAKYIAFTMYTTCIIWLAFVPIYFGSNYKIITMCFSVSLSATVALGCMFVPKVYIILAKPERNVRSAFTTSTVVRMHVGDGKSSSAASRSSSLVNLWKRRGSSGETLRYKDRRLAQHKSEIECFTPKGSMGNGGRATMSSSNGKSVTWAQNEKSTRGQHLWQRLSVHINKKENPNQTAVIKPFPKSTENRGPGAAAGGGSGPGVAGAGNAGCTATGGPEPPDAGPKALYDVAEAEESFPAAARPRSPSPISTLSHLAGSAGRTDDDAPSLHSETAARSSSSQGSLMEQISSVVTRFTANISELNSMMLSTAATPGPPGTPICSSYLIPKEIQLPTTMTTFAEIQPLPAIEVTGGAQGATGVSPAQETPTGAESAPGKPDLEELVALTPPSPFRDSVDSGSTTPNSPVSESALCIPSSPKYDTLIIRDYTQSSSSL

| Activity [1] | IC50 [2] [µM] | IC50 [4] [µM] | SMILES | also measured |
| --- | --- | --- | --- | --- |
| inactive | 10.4 |  | O=C1CCCc2nc(N3CCN(c4ccccc4)CC3)ccc21 |  |
|  |  |  | O=C1CCCc2nc(C#Cc3ccccc3)ccc21 | Activity [3]: Active; Ki [4]: 0.8 µM; Activity [5]: 2; Activity [6]: Active; EC50 [7]: 0.034 µM; Activity [8]: 3.2 |
| inactive |  |  | CC1(C)CC(=O)c2cc(-c3nn[nH]n3)c(NC3CCCC3)nc2C1 | IC50 [9]: 13 µM |
| inactive | 4 |  | CC1(C)CC(=O)c2cc(C#N)c(NC3CCCCC3)nc2C1 |  |
| inactive | 0.16 |  | CC1(C)CC(=O)c2cc(C#N)c(N3CCN(c4ccc(F)cc4)CC3)nc2C1 |  |
| inactive | 0.11 |  | CC1(C)CC(=O)c2cc(C#N)c(N3CC=C(c4ccc(F)cc4)CC3)nc2C1 |  |
| inactive |  |  | CC1(C)CC(=O)c2cc([N+](=O)[O-])c(NC3CC=C(c4ccc(F)cc4)CC3)nc2C1 (stereo not given) | IC50 [9]: 12 µM |
| inactive | 2.3 |  | CCCNc1nc2c(cc1C#N)C(=O)CC(C)(C)C2 |  |
| inactive | 2.6 |  | CCCCCCNc1nc2c(cc1C#N)C(=O)CC(C)(C)C2 |  |
|  |  |  | O[C@H]1CCCc2nc(C#Cc3ccccc3)ccc21 | EC50 [10]: 1.08 µM; Ki [4]: 9.28 µM; Activity [5]: 2; EC50 [7]: 0.25 µM; Activity [8]: 2.5 |
| inactive | 1.9 |  | CC1(C)CC(=O)c2cc(C#N)c(NC3Cc4ccccc4C3)nc2C1 |  |
| inactive | 5.3 |  | CN(Cc1ccccc1)c1nc2c(cc1C#N)C(=O)CC(C)(C)C2 |  |
|  | 21 | 12 | CC1(C)CC(=O)c2ccc(OCc3ccccc3)nc2C1 |  |
| inactive | 7.6 |  | COc1ccc(N2CCN(c3nc4c(cc3C#N)C(=O)CC(C)(C)C4)CC2)cc1 |  |
|  |  | 60 | O=C1CCCc2nc(C#Cc3ccccn3)ccc21 | Ki [4]: 2.36 µM |
|  |  | 0.51 | C(#Cc1ccc2c(n1)CCCC2)c1ccccc1 | Ki [4]: 1.5 µM |
|  | 25 | 80 | CN(Cc1ccccc1)c1nc2c(cc1C#N)C(=O)CCC2 |  |
|  |  | 4.6 | COC(=O)c1ccc(C#Cc2ccccc2)nc1 | Ki [4]: 1.4 µM |
|  |  | 0.023 | CC1(C)CCc2nc(C#Cc3ccccc3)ccc2C1=O | Ki [4]: 0.051 µM |
|  |  | 0.08 | COC1CCCc2nc(C#Cc3ccccc3)ccc21 (stereo not given) | Ki [4]: 0.139 µM |
| inactive |  |  | CC1(C)CC(=O)c2cc(C(=O)O)c(NC3CCCC3)nc2C1 | IC50 [9]: 23 µM |
|  | 45 | 8.1 | CC1(C)CC(=O)c2ccc(NCc3ccccc3)nc2C1 |  |
|  | 0.078 | 49 | CC1(C)CC(=O)c2cc(C#N)c(NC3CCCC3)nc2C1 |  |

| Activity [1] | IC50 [2] [µM] | IC50 [4] [µM] | SMILES | also measured |
| --- | --- | --- | --- | --- |
| inactive | 3 |  | N#Cc1cc2c(nc1NC1CCCCC1)CCCC2=O |  |
| inactive | 1.7 |  | CCCCNc1nc2c(cc1C#N)C(=O)CC(C)(C)C2 |  |
|  | 0.005 |  | O=C(NC12CC3CC(CC(C3)C1)C2)c1cnc2ccccc2n1 |  |
|  |  | 2.6 | CC1(C)CC(=O)c2ccc(C#Cc3ccccn3)nc2C1 | Ki [4]: 0.21 µM |
|  | 25 | 1.9 | O=C1CCCc2nc(OCc3ccccc3)ccc21 |  |
|  |  | 29 | CC1(C)CC(=O)c2cc(Br)c(NC3CCCC3)nc2C1 | Activity [11]: inactive |
| inactive | 0.13 |  | CC1(C)CC(=O)c2cc(C#N)c(N3CCN(c4ccccc4)CC3)nc2C1 |  |
|  |  |  | CC1(C)CC(=O)c2cc(Cl)c(NC3CCCC3)nc2C1 | IC50 [9]: 7.9 µM |
| inactive | < 1 |  | CC1(C)CC(=O)c2cc(C#N)c(N3CC=C(c4ccccc4)CC3)nc2C1 |  |
|  |  | 58 | CN(C)C(=O)c1cc2c(nc1NC1CCCC1)CC(C)(C)CC2=O | IC50 [9]: 21 µM |
|  | 4.8 | 57 | CC1(C)CC(=O)c2cc(C#N)c(SCc3ccccc3)nc2C1 |  |
| inactive | 2.5 |  | CC1(C)CC(=O)c2cc(C#N)c(NCc3ccccc3)nc2C1 |  |
|  |  |  | OC1CCCc2nc(C#Cc3ccccc3)ccc21 (stereo not given) | EC50 [10]: 1.13 µM; Ki [4]: 7.6 µM; Activity [5]: 2.2; EC50 [7]: 0.49 µM; Activity [8]: 2 |
|  | ≤ 1 | 37 | CC1(C)CC(=O)c2cc(Br)c(N3CCN(c4ccc(F)cc4)CC3)nc2C1 |  |
| inactive |  |  | CC1(C)CC(=O)c2cc(N3CCOCC3)c(N3CC=C(c4ccc(F)cc4)CC3)nc2C1 | IC50 [9]: 15 µM |
|  | 0.44 |  | O=C(NC12CC3CC(CC(C3)C1)C2)c1ccc2ccccc2n1 |  |
| inactive |  |  | CC1(C)CC(=O)c2cc(-c3cncnc3)c(NC3CCCC3)nc2C1 | Activity [11]: inactive |
|  | 0.006 |  | CCc1nc(C#N)c(N2CCc3ccccc3CC2)nc1C |  |
| inactive | 30 |  | N#Cc1cc2c(nc1SCc1ccccc1)CCCC2=O |  |
| inactive | 1.5 |  | CC1(C)CC(=O)c2cc(C#N)c(N3CCc4ccccc4C3)nc2C1 |  |
|  | 7 |  | O=C(NC12CC3CC(CC(C3)C1)C2)c1cnccn1 |  |
|  |  |  | O[C@@H]1CCCc2nc(C#Cc3ccccc3)ccc21 | EC50 [10]: 0.98 µM; Ki [4]: 4.71 µM; Activity [5]: 3.1; EC50 [7]: 0.18 µM; Activity [8]: 2.5 |
| inactive |  |  | CC1(C)CC(=O)c2cc(C#N)c(NC34CC5CC(CC(C5)C3)C4)nc2C1 |  |

| SMILES | Activity [1] | IC50 [2] [µM] | IC50 [4] [µM] | also measured |
| --- | --- | --- | --- | --- |
| O=C(NC12CC3CC(CC(C3)C1)C2)c1cnc2ccccc2c1 |  | 0.052 |  |  |
